This is an account of results in BindingDB's records for doi:10.1016/j.ejmech.2018.08.004 (The University of Queensland, 2018).

As a reminder, the Ki is the dissociation constant of the complex between target and ligand, obtained from inhibition or displacement.

Experiment [1] deals with T1, Fe(3+)-Zn(2+) purple acid phosphatase (Phaseolus vulgaris, UniProt P80366).
T1 sequence (P80366 whole entry): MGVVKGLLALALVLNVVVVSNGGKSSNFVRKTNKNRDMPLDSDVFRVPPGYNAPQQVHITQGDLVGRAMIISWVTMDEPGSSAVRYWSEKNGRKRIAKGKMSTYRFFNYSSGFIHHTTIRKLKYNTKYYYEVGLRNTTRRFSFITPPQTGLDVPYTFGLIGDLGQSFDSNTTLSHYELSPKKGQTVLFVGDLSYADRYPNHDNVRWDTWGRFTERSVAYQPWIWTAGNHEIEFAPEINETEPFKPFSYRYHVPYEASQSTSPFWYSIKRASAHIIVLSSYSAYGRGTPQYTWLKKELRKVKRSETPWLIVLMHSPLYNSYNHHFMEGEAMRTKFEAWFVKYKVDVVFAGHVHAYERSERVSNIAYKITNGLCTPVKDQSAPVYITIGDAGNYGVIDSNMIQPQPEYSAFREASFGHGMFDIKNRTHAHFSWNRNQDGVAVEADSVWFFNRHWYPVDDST
As to the kind of experiment: Competitive inhibition of red kidney bean purple acid phosphatase Fe(3)Fe(2) state assessed as enzyme-inhibitor complex using pNPP as substrate by UV/Vis spectrophotometric method. In a few lines: (§1)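 Pig PAP was from sow uterine fluid and pre-reduced to Fe(III)Fe(II) with 0.77 mM β-mercaptoethanol (10 min, 37 °C); rkbPAP was purified from red kidney beans. Assays ran at 25 °C, pH 4.9 (0.1 M acetate, 25% DMSO) with 12 nM enzyme, pNPP 1–12.5 mM and inhibitor 50–300 μM. p-Nitrophenol was read at 405 nm. Kic and Kiuc came from non-linear fit to the general inhibition equation.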

The target in experiment [2] is T2, Tartrate-resistant acid phosphatase type 5 (Sus scrofa, UniProt P09889).
T2 sequence (P09889 whole entry): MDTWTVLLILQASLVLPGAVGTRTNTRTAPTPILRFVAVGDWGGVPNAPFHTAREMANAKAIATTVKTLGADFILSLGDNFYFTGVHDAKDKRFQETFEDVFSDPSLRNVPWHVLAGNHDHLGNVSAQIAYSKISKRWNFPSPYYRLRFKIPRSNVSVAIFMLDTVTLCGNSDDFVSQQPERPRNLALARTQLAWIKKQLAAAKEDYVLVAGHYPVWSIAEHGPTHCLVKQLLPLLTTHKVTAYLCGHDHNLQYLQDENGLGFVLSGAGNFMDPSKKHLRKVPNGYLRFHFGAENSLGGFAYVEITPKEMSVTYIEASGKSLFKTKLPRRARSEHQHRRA
As to the kind of experiment: Competitive inhibition of pig purple acid phosphatase Fe(3)Fe(2) state assessed as enzyme-inhibitor complex using pNPP as substrate by UV/Vis spectrophotometric method. In a few lines: as §1

Structures are written as SMILES.

As for `Cc1ccc(-c2nc(C(=O)O)cs2)cc1`, the inhibitory constant (Ki) was 340 µM in experiment [1] and 42 µM in experiment [2].

For the compound `O=C(O)c1csc(-c2cccc3ccccc23)n1`, the Ki worked out at 185 µM in experiment [1] and 33 µM in experiment [2].

On to `O=C(O)c1csc(-c2ccccc2Cl)n1`, for which the figures for the inhibitory constant (Ki) in experiment [1] and in experiment [2] were 920 µM and 630 µM, respectively.

In the case of `COc1ccc(-c2nc(C(=O)O)cs2)cc1`, the inhibitory constant (Ki) is 400 µM in experiment [1] and 120 µM in experiment [2].

For the compound `O=C(O)c1csc(-c2ccccc2)n1`, the inhibition constant Ki in experiment [2] stood at 190 µM.

As for `O=C(O)c1csc(-c2ccc(Cl)cc2)n1`, the inhibitory constant (Ki) in experiment [1] turned out to be 530 µM; in experiment [2] it was 49 µM.
